Laboratory results reported in ChEMBL document CHEMBL3045178, “Metabolites from Aspergillus fumigatus, an endophytic fungus associated with Melia azedarach, and their antifungal, antifeedant, and toxic activities” (J Agric Food Chem, 2012).
Values after ≈ are worked out from the molar mass of the structure shown.

Tests used:
[1] = Toxicity in Artemia salina (brine shrimp) […]; format: organism-based; details: in vivo
[2] = tested on: Alternaria alternata; assay: Antifungal activity against Alternaria alternata at 28 degC after 48 hr microbroth dilution method; format: functional
In short: (§1)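 Plant-pathogenic fungi isolated from infected plant organs. Fungi grown 18 h in PD medium at 28 ± 0.5 °C and 150 rpm, then diluted to about 1 × 10^6 CFU in PD medium. Compounds at 2 mg/mL DMSO stock, serially diluted in triplicate in PD medium in 96-well plates before the fungal suspension was added. DMSO served as negative control. After 48 h at 28 ± 0.5 °C, MIC taken as the lowest concentration with no visible growth.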

[3] = tested on: Alternaria solani; assay: Antifungal activity against Alternaria solani at 28 degC after 48 hr microbroth dilution method; format: functional; in short: as §1
[4] = tested on: Fusarium oxysporum f. sp. vasinfectum; assay: Antifungal activity against Fusarium oxysporum f. sp. vasinfectum at 28 degC after 48 hr microbroth dilution method; format: functional; in short: as §1
[5] = tested on: Fusarium graminearum; assay: Antifungal activity against Fusarium graminearum at 28 degC after 48 hr microbroth dilution method; format: functional
In short: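 Microbroth dilution in PD medium. Fungi were grown 18 h at 28 ± 0.5 °C and 150 rpm, then diluted to about 1 × 10^6 CFU. Compounds (2 mg/mL DMSO stock) were serially diluted in triplicate and fungal suspension added. Incubated 48 h at 28 ± 0.5 °C. MIC was the lowest concentration with no visible growth. Controls: DMSO, carbendazim, hymexazol.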

[6] = tested on: Fusarium solani; assay: Antifungal activity against Fusarium solani at 28 degC after 48 hr microbroth dilution method; format: functional; in short: as §1
[7] = tested on: Colletotrichum gloeosporioides; assay: Antifungal activity against Colletotrichum gloeosporioides at 28 degC after 48 hr microbroth dilution method; format: functional; in short: as §1
[8] = tested on: Fusarium oxysporum f. sp. niveum; assay: Antifungal activity against Fusarium oxysporum f. sp. niveum at 28 degC after 48 hr microbroth dilution method; format: functional; in short: as §1
[9] = tested on: Botrytis cinerea; assay: Antifungal activity against Botryotinia fuckeliana at 28 degC after 48 hr microbroth dilution method; format: functional; in short: as §1
[10] = tested on: Mythimna separata; assay: Antifeedant activity against Mythimna separata (Oriental armyworm) larvae assessed as antifeedant index by area of the leaf consumed; format: functional; design: concentration or dose not given beside the values
In short: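 Positive control prepared at 10 mg/mL in acetone; leaves treated with acetone alone served as control. Ten treated leaves and 10 larvae per Petri dish lined with moistened filter paper. Held at 25 ± 2 °C, 12L:12D, 65−80% rh. Leaf area consumed recorded after 48 h. AFI = (C − T)/C × 100%, from control and treated areas consumed. Three repetitions.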

| SMILES | LC50 [1] [µg/mL] | MIC [2] [µg/mL] | MIC [3] [µg/mL] | MIC [4] [µg/mL] | MIC [5] [µg/mL] | MIC [6] [µg/mL] | MIC [7] [µg/mL] | MIC [8] [µg/mL] | MIC [9] [µg/mL] | AFI [10] [%] |
| --- | --- | --- | --- | --- | --- | --- | --- | --- | --- | --- |
| O=C1NCC(=O)N2CCC[C@@H]12 [CYCLO(PROLYLGLYCYL)] | > 100 | – | – | – | – | – | – | – | – | – |
| COc1ccc2c3c([nH]c2c1)[C@H](C=C(C)C)N1C(=O)[C@@H]2CCCN2C(=O)[C@@]1(O)[C@H]3OC [CYCLOTRYPROSTATIN B] | 37.9 (≈ 89.1 µM) | 12.5 (≈ 29.4 µM) | 12.5 (≈ 29.4 µM) | 25 (≈ 58.8 µM) | 12.5 (≈ 29.4 µM) | 25 (≈ 58.8 µM) | 12.5 (≈ 29.4 µM) | 12.5 (≈ 29.4 µM) | 12.5 (≈ 29.4 µM) | – |
| C[C@@H]1CN(C)[C@@H]2Cc3c[nH]c4cccc(c34)[C@H]2[C@H]1O [FUMIGACLAVINE B] | > 100 | – | – | – | – | – | – | – | – | – |
| C[C@@H]1N[C@H]2N(C1=O)c1ccccc1[C@@]2(O)C[C@@H]1C(=O)N[C@@H](C)c2nc3ccccc3c(=O)n21 [FUMIQUINAZOLINE A] | 39.7 (≈ 89.1 µM) | 12.5 (≈ 28.1 µM) | 12.5 (≈ 28.1 µM) | 50 (≈ 112 µM) | 12.5 (≈ 28.1 µM) | 50 (≈ 112 µM) | 12.5 (≈ 28.1 µM) | 25 (≈ 56.1 µM) | 12.5 (≈ 28.1 µM) | 45 |
| C[C@H]1C(=O)N2c3ccccc3[C@@]3(O)C[C@@H]4C(=O)N[C@](C)(c5nc6ccccc6c(=O)n54)N1[C@@H]23 [FUMIQUINAZOLINE D] | > 100 | 25 (≈ 56.4 µM) | 25 (≈ 56.4 µM) | 50 (≈ 113 µM) | 25 (≈ 56.4 µM) | > 100 | 25 (≈ 56.4 µM) | 50 (≈ 113 µM) | 25 (≈ 56.4 µM) | 10 |
| C[C@@H]1NC(=O)[C@@H](Cc2c[nH]c3ccccc23)n2c1nc1ccccc1c2=O [FUMIQUINAZOLINE F] | 55.3 (≈ 154 µM) | 12.5 (≈ 34.9 µM) | 25 (≈ 69.8 µM) | 50 (≈ 140 µM) | 12.5 (≈ 34.9 µM) | 50 (≈ 140 µM) | 12.5 (≈ 34.9 µM) | 25 (≈ 69.8 µM) | 12.5 (≈ 34.9 µM) | 30 |
| C[C@H]1NC(=O)[C@@H](Cc2c[nH]c3ccccc23)n2c1nc1ccccc1c2=O [FUMIQUINAZOLINE G] | 78.8 (≈ 220 µM) | 12.5 (≈ 34.9 µM) | 25 (≈ 69.8 µM) | 50 (≈ 140 µM) | 12.5 (≈ 34.9 µM) | 50 (≈ 140 µM) | 12.5 (≈ 34.9 µM) | 50 (≈ 140 µM) | 12.5 (≈ 34.9 µM) | – |
| COc1ccc2c3c([nH]c2c1)[C@H](C=C(C)C)N1C(=O)[C@@H]2CCCN2C(=O)[C@@H]1C3 [FUMITREMORGIN] | 40.5 (≈ 107 µM) | 12.5 (≈ 32.9 µM) | 25 (≈ 65.9 µM) | 50 (≈ 132 µM) | 12.5 (≈ 32.9 µM) | 50 (≈ 132 µM) | 12.5 (≈ 32.9 µM) | 25 (≈ 65.9 µM) | 12.5 (≈ 32.9 µM) | 15 |
| CC(=O)O[C@H]1C[C@@]2(C)[C@@H](CC[C@H]3[C@@]4(C)C=CC(=O)[C@@H](C)[C@@H]4[C@H](OC(C)=O)C(=O)[C@@]32C)/C1=C(\CCC=C(C)C)C(=O)O [HELVOLIC ACID] | 73.7 (≈ 130 µM) | 6.25 (≈ 11 µM) | 12.5 (≈ 22 µM) | 25 (≈ 44 µM) | 6.25 (≈ 11 µM) | 50 (≈ 87.9 µM) | 6.25 (≈ 11 µM) | 12.5 (≈ 22 µM) | 6.25 (≈ 11 µM) | 7.5 |
| Cc1cc(O)no1 [HYMEXAZOL] | – | 12.5 (≈ 126 µM) | 12.5 (≈ 126 µM) | 25 (≈ 252 µM) | 12.5 (≈ 126 µM) | 50 (≈ 505 µM) | 12.5 (≈ 126 µM) | 12.5 (≈ 126 µM) | 12.5 (≈ 126 µM) | – |
| CC/C=C/[C@H](O)[C@H](O)C1=C(C)C(=O)[C@]2(O1)C(=O)N[C@@](OC)(C(=O)c1ccccc1)[C@H]2O [PSEUROTIN A1] | > 100 | – | – | – | – | – | – | – | – | – |
| CC/C=C\[C@H](O)[C@H](O)C1=C(C)C(=O)[C@]2(O1)C(=O)N[C@@](OC)(C(=O)c1ccccc1)[C@@H]2O [PSEUROTIN A] | > 100 | – | – | – | – | – | – | – | – | – |
| COc1ccc2c(c1)NC(=O)[C@@]21C=C2C(=O)N3CCC[C@H]3C(=O)N2[C@H]1C=C(C)C [SPIROTRYPROSTATIN B] | > 100 | – | – | – | – | – | – | – | – | – |
| CC(C)=CCc1cccc2c(C[C@@H]3NC(=O)[C@H](C)NC3=O)c[nH]c12 [TEREZINE D] | > 100 | – | – | – | – | – | – | – | – | – |
| CC(=O)O[C@@H]1C[C@H](O)[C@@]23CO[C@@H](O)[C@]1(C)[C@@H]2C[C@@H](O)[C@]1(C)[C@@H]3C(=O)[C@H](OC(C)=O)[C@@]2(C)[C@H](c3ccoc3)C[C@H]3O[C@]321 [TOOSENDANIN] | < 1 | – | – | – | – | – | – | – | – | 97.5 |
| COc1ccc2c(C[C@@H]3NC(=O)[C@@H]4CCCN4C3=O)c(CC=C(C)C)[nH]c2c1 [TRYPROSTATIN A] | 44.8 (≈ 117 µM) | – | – | – | – | – | – | – | – | – |
| C[C@@H]1C(=O)N2c3ccccc3[C@@]3(O)C[C@H](n4cnc5ccccc5c4=O)C(=O)N1[C@H]23 [TRYPTOQUIVALINE O] | 72.8 (≈ 181 µM) | 25 (≈ 62.1 µM) | 12.5 (≈ 31.1 µM) | > 100 | 50 (≈ 124 µM) | > 100 | 100 (≈ 249 µM) | > 100 | 25 (≈ 62.1 µM) | – |
| O=c1cc[nH]c(=O)[nH]1 [URACIL] | > 100 | – | – | – | – | – | – | – | – | – |
| COc1ccc2c3c4n(c2c1)[C@H](C=C(C)C)OOC(C)(C)C[C@@H]4N1C(=O)[C@@H]2CCCN2C(=O)[C@]1(O)[C@H]3O [VERRUCULOGEN] | 15.8 (≈ 30.9 µM) | 6.25 (≈ 12.2 µM) | 12.5 (≈ 24.4 µM) | 25 (≈ 48.9 µM) | 6.25 (≈ 12.2 µM) | 50 (≈ 97.7 µM) | 6.25 (≈ 12.2 µM) | 12.5 (≈ 24.4 µM) | 6.25 (≈ 12.2 µM) | 55 |
